Drawing on the array DNA melting data of Ke et al. (doi:10.1101/2024.01.08.574731), this text covers folding enthalpy and Tm for 73 sequences.

Data set [1] is described as follows: folding enthalpy; higher = less favourable; fluorescence melt of hairpins on a sequencing array, two-state fit. As to conditions: sodium 0.088 M. A digest of the protocol:
(§1)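 Folding enthalpy and melting temperature come from bootstrapped two-state fits to Cy3 fluorescence of library hairpins carrying annealed Cy3 and quencher oligos on a sequenced MiSeq flow cell. Imaging was done in 50 mM Na-HEPES pH 8.0, 25 mM NaCl, stepping by 2.5 °C up to 60 °C, and signals were normalised to pre-quench Cy3 and to control constructs. Results of four replicates were combined by inverse variance, and fitted temperatures were raised by 9.35 °C to match UV melts.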

Data set [2] in a line: melting temperature; fluorescence melt of hairpins on a sequencing array, two-state fit, raised by 9.35 °C to match UV melts. Particulars: sodium 0.088 M. A digest of the protocol: as §1

As for GGATTTGGAAACAAGTCC (((.(((....))).))), in data set [1], the folding enthalpy is -31.5 kcal/mol. The Tm in data set [2] was 42.7 °C.
For GGCAAACCGAAAGGTGCC (((..(((....)))))) the same measures were -39.1 kcal/mol and 56 °C.
In the same order, the values of GGCAAACGAAAGTTCGCC (((.(((....))).))) are -47.9 kcal/mol and 53.3 °C.
In the same order, the values of GGCAACGAAAGTTGAGCC ((((((....)))..))) are -15.3 kcal/mol and 45.4 °C.
On to GGCAACGAAAGTTGGCC ((((((....))).))), for which the folding enthalpy in data set [1] was -18.7 kcal/mol. Moreover, the Tm in data set [2] amounted to 64 °C.
In the same order, the values of GGCAAGACGAAAGTCGCC (((..(((....)))))) are -18.9 kcal/mol and 54.2 °C.
For GGCAAGCGAAAGCTAGCC (((.(((....))).))) the same measures were -35.9 kcal/mol and 63.4 °C.
On to GGCAATGCGAAAGCAGCC (((..(((....)))))), for which the folding enthalpy in data set [1] was -17.7 kcal/mol. Further, in data set [2], the Tm is 57.6 °C.
For GGCAATGGAAACATTACC ((.((((....)))).)) the same measures were -26.7 kcal/mol and 37.3 °C.
For the sequence GGCACACGAAAGTGCGCC (((.(((....))).))), the folding enthalpy in data set [1] was -36.9 kcal/mol. The Tm in data set [2] was determined as 66.7 °C.
For GGCACAGCGAAAGCTGCC (((..(((....)))))) the same measures were -12.3 kcal/mol and 48.3 °C.
For GGCACCGAAAGGTAAGCC ((((((....)))..))) the same measures were -35 kcal/mol and 52.6 °C.
For GGCACCGAAAGGTGCGCC ((((((....)))..))) the same measures were -6.18 kcal/mol and 66.1 °C.
GGCACCGAAAGGTGGGCC ((((((....)))..))): the folding enthalpy in data set [1] is -12.5 kcal/mol. In data set [2], the Tm was found to be 52.6 °C.
For the sequence GGCACCGAAAGGTTCGCC ((((((....)))..))), the folding enthalpy in data set [1] was -20 kcal/mol. In addition, the Tm in data set [2] turned out to be 47.7 °C.
In the same order, the values of GGCACCGAAAGGTTGCC ((((((....))).))) are -30.9 kcal/mol and 63 °C.
With GGCACCTCGAAAGAGGCC (((..(((....)))))), in data set [1], the folding enthalpy is -12.2 kcal/mol. For the same sequence, the Tm in data set [2] came out at 38.2 °C.
On to GGCACGACGAAAGTCGCC (((..(((....)))))), for which the folding enthalpy in data set [1] was -8.64 kcal/mol. Further, the Tm in data set [2] turned out to be 38.4 °C.
In the same order, the values of GGCACGGGAAACCGCACC ((..(((....)))..)) are -10.3 kcal/mol and 32.4 °C.
As to GGCACGTCGAAAGACGCC (((..(((....)))))), in data set [1], the folding enthalpy was -11 kcal/mol. Moreover, the Tm in data set [2] was determined as 40.7 °C.
In the same order, the values of GGCACTCGAAAGAGGCC (((.(((....)))))) are -21.5 kcal/mol and 57.8 °C.
In the same order, the values of GGCACTGGAAACAGCGCC (((.(((....))).))) are -46.1 kcal/mol and 54 °C.
For GGCACTGGAAACGGTGCC (((((.(....).))))) the same measures were -50.7 kcal/mol and 60.5 °C.
GGCACTGGAAACGGTGTC (.(((.(....).))).): in data set [1], the folding enthalpy is -28.1 kcal/mol. Moreover, the Tm in data set [2] turned out to be 41.7 °C.
With GGCAGACGAAAGTCGCC (((.(((....)))))), in data set [1], the folding enthalpy is -23.1 kcal/mol. For the same sequence, the Tm in data set [2] came out at 65.2 °C.
As to GGCAGAGAAATCTGCC ((((((....)))))), the folding enthalpy in data set [1] is -32.8 kcal/mol. Also, the Tm in data set [2] came to 63.5 °C.
In the same order, the values of GGCAGCACGAAAGTGGCC (((..(((....)))))) are -22.3 kcal/mol and 51 °C.
In the same order, the values of GGCAGCGAAAGCTAGCC ((((((....))).))) are -32.9 kcal/mol and 62 °C.
In the same order, the values of GGCAGCGAAAGCTTCGCC ((((((....)))..))) are -17.4 kcal/mol and 49.1 °C.
For GGCAGCGCGAAAGCGGCC (((..(((....)))))), the folding enthalpy in data set [1] was -17.3 kcal/mol. Further, the Tm in data set [2] came to 58.3 °C.
In the same order, the values of GGCAGGGCGAAAGCCGCC (((..(((....)))))) are -18.4 kcal/mol and 63.3 °C.
In the same order, the values of GGCAGGGGAAACCCCGCC (((.(((....))).))) are -35.7 kcal/mol and 57 °C.
For GGCAGGGGAAACCCTACC ((.((((....)))).)) the same measures were -26.6 kcal/mol and 43.7 °C.
In the case of GGCAGGGGAAACTCTGCC (((((.(....).))))), the folding enthalpy in data set [1] was -48.5 kcal/mol. Moreover, in data set [2], the Tm is 57 °C.
For GGCAGTACGAAAGTAGCC (((..(((....)))))), in data set [1], the folding enthalpy was -21.6 kcal/mol. In addition, the Tm in data set [2] turned out to be 44.9 °C.
In the same order, the values of GGCAGTGGAAACACCGCC (((.(((....))).))) are -27.1 kcal/mol and 50.6 °C.
For GGCAGTGGAAACACTACC ((.((((....)))).)) the same measures were -29.7 kcal/mol and 43.4 °C.
Turning to GGCATAGGAAACTATGTC (.(((((....))))).), the folding enthalpy in data set [1] is -35 kcal/mol. Also, the Tm in data set [2] came to 45.7 °C.
For GGCATAGGAAACTGTGCC ((((.((....)).)))), the folding enthalpy in data set [1] was -45.3 kcal/mol. In addition, in data set [2], the Tm came to 53.7 °C.
For the sequence GGCATAGGAAACTGTGTC (.((.((....)).)).), in data set [1], the folding enthalpy is -23.9 kcal/mol. Further, the Tm in data set [2] turned out to be 33.5 °C.
With GGCATCGAAAGATAGGCC ((((((....)))..))), the folding enthalpy in data set [1] is -27.2 kcal/mol. The Tm in data set [2] stood at 46 °C.
In the same order, the values of GGCATCGAAAGATTCGCC ((((((....)))..))) are -25.4 kcal/mol and 36.5 °C.
For GGCATCGGAAACGGTGCC ((((.((....)).)))) the same measures were -29.8 kcal/mol and 60.5 °C.
As for GGCATGGAAACATGCC ((((((....)))))), in data set [1], the folding enthalpy is -34.9 kcal/mol. In addition, in data set [2], the Tm came to 67.3 °C.
As for GGCATGGCGAAAGCCGCC (((..(((....)))))), in data set [1], the folding enthalpy was -16 kcal/mol. In addition, the Tm in data set [2] amounted to 59.4 °C.
In the same order, the values of GGCATGGGAAACCGTGCC ((((.((....)).)))) are -33.2 kcal/mol and 62.7 °C.
In the same order, the values of GGCATGGGAAACCGTGTC (.((.((....)).)).) are -33.7 kcal/mol and 43.3 °C.
In the same order, the values of GGCATGGGAAACTATGCC (((((.(....).))))) are -38.9 kcal/mol and 53.6 °C.
GGCATGTCGAAAGACGCC (((..(((....)))))): the folding enthalpy in data set [1] is -25.2 kcal/mol. Further, in data set [2], the Tm was 52.1 °C.
As to GGCATTCCGAAAGGAGCC (((..(((....)))))), the folding enthalpy in data set [1] was -23.4 kcal/mol. The Tm in data set [2] turned out to be 43.1 °C.
In the same order, the values of GGCATTCGAAAGAAGCC (((.(((....)))))) are -25 kcal/mol and 48.5 °C.
In the same order, the values of GGCATTGGAAACAATGTC (.(((((....))))).) are -31.9 kcal/mol and 48.1 °C.
As for GGCATTGGAAACAGTGCC ((((.((....)).)))), in data set [1], the folding enthalpy was -43 kcal/mol. For the same sequence, the Tm in data set [2] stood at 52.2 °C.
For GGCCAAGGAAACTTGGTC (.(((((....))))).) the same measures were -35.1 kcal/mol and 53.3 °C.
For GGCCAATCGAAAGATGCC (((..(((....)))))) the same measures were -23.9 kcal/mol and 42.9 °C.
GGCCACCGAAAGGTGCC (((.(((....)))))): in data set [1], the folding enthalpy was -15.8 kcal/mol. Also, the Tm in data set [2] was 60.8 °C.
In the same order, the values of GGCCACGAAAGTGGAGCC ((((((....)))..))) are -15.5 kcal/mol and 53.9 °C.
For GGCCACGAAAGTGGGGCC ((((((....)))..))) the same measures were -14.2 kcal/mol and 60.3 °C.
Regarding GGCCACGAAAGTGGTGCC ((((((....)))..))), the folding enthalpy in data set [1] is -12.7 kcal/mol. Moreover, the Tm in data set [2] is 49.9 °C.
As to GGCCACGAAAGTGTGGCC ((((((....)))..))), in data set [1], the folding enthalpy is -33.6 kcal/mol. Besides, the Tm in data set [2] was 68.5 °C.
As for GGCCACGAAAGTGTTGCC ((((((....)))..))), the folding enthalpy in data set [1] is -16.7 kcal/mol. For the same sequence, the Tm in data set [2] worked out at 49.9 °C.
As for GGCCACTCGAAAGAGGCC (((..(((....)))))), the folding enthalpy in data set [1] is -27.7 kcal/mol. Moreover, the Tm in data set [2] was found to be 52.3 °C.
As for GGCCAGGGAAACCTGACC ((.((((....)))).)), the folding enthalpy in data set [1] was -34.4 kcal/mol. In data set [2], the Tm turned out to be 48.3 °C.
As to GGCCATACGAAAGTAGCC (((..(((....)))))), the folding enthalpy in data set [1] was -20.6 kcal/mol. Moreover, the Tm in data set [2] is 38.7 °C.
In the case of GGCCATGCGAAAGCAGCC (((..(((....)))))), in data set [1], the folding enthalpy was -17.1 kcal/mol. Further, the Tm in data set [2] came to 48.4 °C.
For GGCCCAGGAAACCAGGCC ((((..(....)..)))) the same measures were -31.6 kcal/mol and 47 °C.
For GGCCCAGGAAACTGGACC ((.((((....)))).)) the same measures were -32.8 kcal/mol and 50.5 °C.
In the same order, the values of GGCCCCCGAAAGGGAGCC (((.(((....))).))) are -27.1 kcal/mol and 66.8 °C.
As to GGCCCCCGAAAGGGTGCC (((.(((....))).))), the folding enthalpy in data set [1] was -27.9 kcal/mol. The Tm in data set [2] came out at 64.5 °C.
In the case of GGCCCCGAAAGGGTCGCC ((((((....)))..))), in data set [1], the folding enthalpy is -16.1 kcal/mol. For the same sequence, the Tm in data set [2] is 55.5 °C.
For GGCCCCGAAAGGGTGCC ((((((....))).))) the same measures were -23.3 kcal/mol and 66.1 °C.
With GGCCCCGCGAAAGCGGCC (((..(((....)))))), the folding enthalpy in data set [1] was -9.49 kcal/mol. The Tm in data set [2] was found to be 41 °C.
As to GGCCCGCGAAAGCGAGCC (((.(((....))).))), the folding enthalpy in data set [1] is -31.3 kcal/mol. In addition, in data set [2], the Tm came out at 67.2 °C.
